What was measured:
[1] = DPPH radical scavenging assay
[2] = system: A172 human glioblastoma cells; assay: WST cell viability assay, A172; type: cell-based
Outline: (§1)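 Cells (MEM, 10% FBS, 37 °C, 5% CO₂) were seeded at 3 × 10³/well and pre-incubated 24 h. They were treated with test compound at 0.16, 0.8, 4, 20 or 100 μM for 24, 48 or 72 h, with DMSO as vehicle control. WST-1 was then added for 4 h at 37 °C and absorbance read at 516 nm (reference 600 nm). Viability was taken relative to untreated cells and IC50 read from dose-response curves at each time; ≥3 independent experiments.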

[3] = system: LN229 human glioblastoma cells; assay: WST cell viability assay, LN229; type: cell-based
Outline: as §1

[4] = system: normal human astrocytes (NHA); assay: WST cell viability assay, NHA; type: cell-based
Outline: as §1

A172 cells = assay: Flow cytometry analysis of cell cycle and apoptosis; type: cell-based, human; conditions: for G0-G1, percentage of cells / Sub G1, percentage of cells: A172, 4 μM
Outline: (§2)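 Cells from MD Anderson were grown in MEM with 10% FBS, penicillin-streptomycin and 1% glutamine at 37 °C, 5% CO₂. About 1 × 10⁶ cells per 10-cm plate were exposed to test compound (4 or 10 μM) for 0, 24, 48 or 72 h. Cells were spun down, PBS-washed, fixed overnight (12 h) in chilled 70% ethanol and PI-stained. Sub-G1, G0/G1, S and G2/M fractions were measured; mean ± S.D. of three experiments, untreated controls at each time.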

LN229 cells = assay: as above; type: cell-based, human; conditions: for G0-G1, percentage of cells: LN229, 4 μM
Outline: as §2

| Structure (SMILES) | Percentage of antioxidant activity (DPPH) ([1]; 250 μM/mL) | Percentage of antioxidant activity (DPPH) ([1]; 500 μM/mL) | Percentage of antioxidant activity (DPPH) ([1]; 750 μM/mL) | Percentage of antioxidant activity (DPPH) ([1]; 1000 μM/mL) | IC50 ([2]; A172, 72 h) | IC50 ([3]; LN229, 24 h) | IC50 ([3]; LN229, 48 h) | IC50 ([3]; LN229, 72 h) | IC50 ([4]; 48 h) | further results |
| --- | --- | --- | --- | --- | --- | --- | --- | --- | --- | --- |
| O=C1O[C@H]([C@@H](O)CO)C(O)=C1O [Ascorbic acid, reference compound] | 74.08 ± 0.04% | 80.24 ± 0.01% | 85.79 ± 0.1% | 92.059 ± 0.08% |  |  |  |  |  |  |
| COc1ccc(C(c2c(O)c3ccccc3oc2=O)c2c(O)c3ccccc3oc2=O)cc1 [HL, 3,3′-[(4-methoxyphenyl)methanediyl]bis(4-hydroxy-2Hchromen-2-one)] | 10.37 ± 0.08% | 15.12 ± 0.03% | 19.41 ± 0.02% | 25.62 ± 0.07% | 950 nM | 9550 nM | 1780 ± 50 nM | 850 ± 70 nM | 640 ± 60 nM | IC50 ([2]; Homo sapiens, A 172, 24 h, A172, 24 h): 2680 ± 190 nM; IC50 ([4]; Homo sapiens, Astrocyte, 24 h): 3210 ± 40 nM; IC50 ([4]; Homo sapiens, Astrocyte, 72 h): 220 ± 40 nM; cell cycle arrest, phase (A172 cells; A172): cell cycle arrest was caused at G0/G1 phase; G0-G1, percentage of cells (A172 cells; 24 h): 67.66%; Sub G1, percentage of cells (A172 cells; 48 h): 6.48%; G0-G1, percentage of cells (A172 cells; 72 h): 59.23%; Sub G1, percentage of cells (A172 cells; 72 h): 4.55%; cell cycle arrest, phase (LN229 cells; LN229): arrested at G0/G1 phase; G0-G1, percentage of cells (LN229 cells; 24 h): 70.33%; G0-G1, percentage of cells (LN229 cells; 48 h): 61.70%; G0-G1, percentage of cells (LN229 cells; 72 h): 41.11% |
| CCCN(C)CCc1c[nH]c2ccccc12 [MPT, Methylprophyl tryptamine, reference compound] |  |  |  |  | 430 ± 90 nM | 448 ± 300 nM | 447 ± 10 nM | 440 ± 70 nM | 470 ± 40 nM | IC50 ([2]; A172, 48 h): 440 ± 130 nM; IC50 ([4]; 24 h): 490 ± 30 nM; IC50 ([4]; 72 h): 450 ± 40 nM |
